Measured values reported in article PMC3460462 (The Journal of Biological Chemistry, 2012).
Each block holds one compound with its values, some of them ahead of it. Ends that are not written are not given here.

How the values were obtained:
Format in all cases: cell-based
mFpr1 [1] = target: T1, mFpr1 (Mus musculus, UniProt P33766); experiment: FLIPR Ca2+ assay, HEK293T cells transfected with mFpr1 and Gα16
T1 sequence (P33766 1-364): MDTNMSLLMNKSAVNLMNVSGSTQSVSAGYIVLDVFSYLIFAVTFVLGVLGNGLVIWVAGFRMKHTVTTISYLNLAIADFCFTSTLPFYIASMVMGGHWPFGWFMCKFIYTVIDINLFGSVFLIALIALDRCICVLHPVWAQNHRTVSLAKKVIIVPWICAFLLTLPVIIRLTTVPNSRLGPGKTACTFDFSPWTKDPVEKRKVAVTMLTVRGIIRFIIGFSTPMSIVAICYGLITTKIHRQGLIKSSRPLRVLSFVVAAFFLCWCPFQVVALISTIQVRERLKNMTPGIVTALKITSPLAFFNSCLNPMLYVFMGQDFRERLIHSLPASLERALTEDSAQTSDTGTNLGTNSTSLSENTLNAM

mFpr2 [2] = target: T2, mFpr2 (Mus musculus, UniProt O88536); experiment: FLIPR Ca2+ assay, HEK293T cells transfected with mFpr2 and Gα16
T2 sequence (O88536 1-351): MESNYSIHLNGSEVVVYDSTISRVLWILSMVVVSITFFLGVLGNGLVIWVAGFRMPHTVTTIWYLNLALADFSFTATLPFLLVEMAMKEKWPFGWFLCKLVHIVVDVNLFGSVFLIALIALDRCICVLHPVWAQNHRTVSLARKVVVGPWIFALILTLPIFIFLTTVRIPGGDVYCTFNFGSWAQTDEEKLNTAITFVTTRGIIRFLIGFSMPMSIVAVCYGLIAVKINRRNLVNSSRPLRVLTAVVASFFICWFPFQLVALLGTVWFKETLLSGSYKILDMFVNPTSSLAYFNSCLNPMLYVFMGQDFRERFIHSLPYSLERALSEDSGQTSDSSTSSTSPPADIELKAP

[3] = test system: human receptors (hFPR1, hFPR2, hFPR3); experiment: FLIPR Ca2+ assay, human receptors
Procedure, shortened: (§1)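 HEK293T PEAKrapid cells seeded on poly-D-lysine, transfected 24 h later (jetPEI) with receptor plus Gα16 in equal amounts, or empty vector for mock. After 48 h, loaded with 2 μM Fluo-4 AM and 50 μM probenecid for 2 h at room temperature in C1 buffer (HEPES, pH 7.2), then rinsed three times. About 50,000 cells per well on FLIPR; ligands in C1. Response is ΔF/F0 (peak over baseline), fitted with a variable-slope sigmoid.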

hFPR2 = target: T3, hFPR2 (Homo sapiens, UniProt P25090); experiment: FLIPR Ca2+ assay, HEK293T cells transfected with hFPR2 and Gα16; conditions: 1% DMSO
T3 sequence (P25090 1-351): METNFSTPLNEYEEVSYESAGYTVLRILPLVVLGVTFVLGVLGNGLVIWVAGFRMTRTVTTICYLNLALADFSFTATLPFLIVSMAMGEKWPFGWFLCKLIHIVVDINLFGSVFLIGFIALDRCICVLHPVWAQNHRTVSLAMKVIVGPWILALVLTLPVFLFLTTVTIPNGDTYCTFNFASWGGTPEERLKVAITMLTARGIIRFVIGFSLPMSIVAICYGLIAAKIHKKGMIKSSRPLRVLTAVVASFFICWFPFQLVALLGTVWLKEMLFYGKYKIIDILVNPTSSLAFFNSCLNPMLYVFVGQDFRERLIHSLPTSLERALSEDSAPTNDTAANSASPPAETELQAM

mFpr-rs1 = target: T4, mFpr-rs1 (Mus musculus, UniProt O08790); experiment: FLIPR Ca2+ assay, HEK293T cells transfected with mFpr-rs1 and Gα16
T4 sequence (O08790 1-351): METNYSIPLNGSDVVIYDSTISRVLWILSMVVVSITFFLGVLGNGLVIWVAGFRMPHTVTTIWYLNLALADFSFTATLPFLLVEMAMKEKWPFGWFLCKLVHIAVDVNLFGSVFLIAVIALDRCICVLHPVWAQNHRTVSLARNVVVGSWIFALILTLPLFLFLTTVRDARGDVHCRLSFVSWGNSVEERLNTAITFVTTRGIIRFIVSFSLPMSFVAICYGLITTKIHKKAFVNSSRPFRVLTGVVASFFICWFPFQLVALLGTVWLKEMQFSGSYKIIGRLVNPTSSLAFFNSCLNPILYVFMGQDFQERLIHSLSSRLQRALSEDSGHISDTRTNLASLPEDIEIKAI

mock-transfected cells = experiment: FLIPR Ca2+ assay, mock-transfected negative control; conditions: mock-transfected negative controls; different kinetics
Procedure, shortened: as §1

mFpr1 [4] = target: T1, mFpr1; experiment: Single-cell resolution Ca2+ imaging, mFpr1; conditions: 9 μM fMLF; single-cell Fura-2 Ca2+ imaging
Procedure, shortened: (§2)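 Single-cell Ca2+ imaging on a Pathway Bioimager. HEK293T PEAKrapid cells cotransfected with receptor, Gα16 and EGFP plasmid (1/10) and loaded with Fura-2/AM. […] C1 buffer application served as mechanical control, with buffer-responding cells excluded; 30 μM ATP checked viability. Mock-transfected cells were the negative control, and responding cells were counted.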

mFpr2 [5] = target: T2, mFpr2; experiment: Single-cell resolution Ca2+ imaging, mFpr2; conditions: 9 μM fMLF; single-cell Fura-2 Ca2+ imaging
Procedure, shortened: as §2

[6] = test system: all other family members (hFPR3, vomeronasal Fprs); experiment: Single-cell resolution Ca2+ imaging, all other Fpr family members; conditions: 9 μM fMLF; single-cell Fura-2 Ca2+ imaging
Procedure, shortened: as §2

Compound: H-RIHIGPGRALYTT-OH [V3gp120 HIV (BK-130)]
- EC50 (mFpr1 [1]): 4.5 µM
- activation threshold (mFpr1 [1]; FLIPR Ca2+): ~1 µM
- subtype selectivity (in words) (mFpr1 [1]; mFpr1 versus mFpr2, FLIPR Ca2+): strongly preferential activators of mFpr1
- concentrations at which only a weak activation was seen (mFpr2 [2]; weak activation): ≥ 30 µM

- Ca2+ response (in words) [3]: robust Ca^2+ elevations
Compound: Ac2-26: classical Fpr agonist purchased from Tocris (Ac-AMVSEFLKQAWFIENEEQEYVQTVK; UniProt P04083 2-26, looked up, fragment)

- receptor activation (in words) (hFPR2): susceptible
- saturation reached at (mFpr1 [1]; DMSO concentration, FLIPR Ca2+): ~3%
- threshold of activation (mFpr1 [1]; DMSO concentration, FLIPR Ca2+): ~0.1%
- saturation reached at (mFpr2 [2]; DMSO concentration): ~3%
- threshold of activation (mFpr2 [2]; DMSO concentration): ~0.1%
- receptor activation (in words) (mFpr-rs1): but not mFpr-rs1
Compound: C[S+](C)[O-] [DMSO, dimethyl sulfoxide]
- concentrations giving unspecific DMSO-dependent signals (mock-transfected cells): > 2%

- activation by fMLF (in words) (mFpr1 [4]): could be activated
- activation by fMLF (in words) (mFpr2 [5]): could be activated
Compound: N-formylmethionine-leucine-phenylalanine [fMLF]
- activation by fMLF (in words) [6]: did not respond
